Results as given in ChEMBL document CHEMBL4184148 (Bioorg Med Chem Lett, 2017).

What was measured:
[1] = tested on: Phosphatidylinositol 4,5-bisphosphate 3-kinase catalytic subunit alpha isoform (Homo sapiens), P42336 [E542K]; experiment: Binding affinity to human partial length PIK3CA E542K mutant (R108 to N1068 residues) expressed in HEK293 cells at 1 uM by Kinomescan method relative to control; assay type: cell-based
[2] = target: Tyrosine-protein kinase ABL1 (Homo sapiens) (UniProt P00519); experiment: Binding affinity to wild-type human phosphorylated ABL1 (S229 to K512 residues) expressed in HEK293 cells at 1 uM by Kinomescan method relative to control; assay type: cell-based
[3] = target: Receptor-interacting serine/threonine-protein kinase 4 (Homo sapiens) (UniProt P57078); experiment: Binding affinity to wild-type human partial length RIPK4 (M1 to V303 residues) expressed in HEK293 cells at 1 uM by Kinomescan method relative to control; assay type: cell-based
[4] = target: Proto-oncogene tyrosine-protein kinase ROS (Homo sapiens) (UniProt P08922); experiment: Binding affinity to wild-type human partial length ROS1 (A1921 to N2240 residues) expressed in Escherichia coli BL21 at 1 uM by Kinomescan method relative to control
[5] = target: Insulin-like growth factor 1 receptor (Homo sapiens) (UniProt P08069); experiment: Binding affinity to wild-type human partial length IGF1R (L972 to D1294 residues) expressed in Escherichia coli BL21 at 1 uM by Kinomescan method relative to control
[6] = target: Protein-tyrosine kinase 2-beta (Homo sapiens) (UniProt Q14289); experiment: Binding affinity to wild-type human full length PYK2 (M1 to E967 residues) expressed in Escherichia coli BL21 at 1 uM by Kinomescan method relative to control
Outline: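 Kinome-wide competition binding panel run by an outside provider, with each compound tested at a single concentration. Activity is read against the kinase panel.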

[7] = target: Tyrosine-protein kinase ABL1 (Homo sapiens) (UniProt P00519); experiment: Binding affinity to wild-type human non-phosphorylated ABL1 (S229 to K512 residues) expressed in HEK293 cells at 1 uM by Kinomescan method relative to control; assay type: cell-based
[8] = target: Proto-oncogene tyrosine-protein kinase receptor Ret (Homo sapiens) (UniProt P07949); experiment: Binding affinity to wild-type human partial length RET (E713 to D1014 residues) expressed in Escherichia coli BL21 at 1 uM by Kinomescan method relative to control
[9] = target: Dual specificity tyrosine-phosphorylation-regulated kinase 2 (Homo sapiens) (UniProt Q92630); experiment: Binding affinity to wild-type human full length DYRK2 (M1 to S528 residues) expressed in HEK293 cells at 1 uM by Kinomescan method relative to control; assay type: cell-based
Outline: (§1)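 Run as one kinome-wide competition binding panel with each compound at a single fixed concentration. Results were plotted as a kinome-wide selectivity map.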

[10] = target: Ribosomal protein S6 kinase alpha-6 (Homo sapiens) (UniProt Q9UK32); experiment: Binding affinity to wild-type human partial length N-terminal RSK4 kinase domain 1 (M1 to E397 residues) expressed in HEK293 cells at 1 uM by Kinomescan method relative to control; assay type: cell-based
[11] = target: Cyclin-dependent kinase 9 (Homo sapiens) (UniProt P50750); experiment: Binding affinity to wild-type human full length CDK9 (M1 to F372 residues) expressed in Escherichia coli BL21 at 1 uM by Kinomescan method relative to control; outline: as §1
[12] = target: Receptor tyrosine-protein kinase erbB-4 (Homo sapiens) (UniProt Q15303); experiment: Binding affinity to wild-type human partial length ERBB4 (L690 to K994 residues) expressed in Escherichia coli BL21 at 1 uM by Kinomescan method relative to control
[13] = target: Membrane-associated tyrosine- and threonine-specific cdc2-inhibitory kinase (Homo sapiens) (UniProt Q99640); experiment: Binding affinity to wild-type human partial length PKMYT1 (A88 to G366 residues) expressed in Escherichia coli BL21 at 1 uM by Kinomescan method relative to control
[14] = target: Ribosomal protein S6 kinase alpha-2 (Homo sapiens) (UniProt Q15349); experiment: Binding affinity to wild-type human partial length C-terminal RSK2 kinase domain 2 (V402 to S715 residues) expressed in HEK293 cells at 1 uM by Kinomescan method relative to control; assay type: cell-based
[15] = tested on: Receptor-type tyrosine-protein kinase FLT3 (Homo sapiens), P36888 [D835Y]; experiment: Binding affinity to human partial length FLT3 D835Y mutant (Q580 to Y969 residues) expressed in Escherichia coli BL21 at 1 uM by Kinomescan method relative to control
[16] = target: Serine/threonine-protein kinase pim-2 (Homo sapiens) (UniProt Q9P1W9); experiment: Binding affinity to wild-type human partial length PIM2 (M1 to E291 residues) expressed in Escherichia coli BL21 at 1 uM by Kinomescan method relative to control
[17] = tested on: Tyrosine-protein kinase ABL1 (Homo sapiens), P00519 [M351T]; experiment: Binding affinity to human phosphorylated ABL1 M351T mutant (S229 to K512 residues) expressed in HEK293 cells at 1 uM by Kinomescan method relative to control; assay type: cell-based
[18] = target: Serine/threonine-protein kinase Sgk2 (Homo sapiens) (UniProt Q9HBY8); experiment: Binding affinity to wild-type human partial length SGK2 (L54 to C427 residues) expressed in HEK293 cells at 1 uM by Kinomescan method relative to control; assay type: cell-based
[19] = tested on: Tyrosine-protein kinase ABL1 (Homo sapiens), P00519 [T315I]; experiment: Binding affinity to human non-phosphorylated ABL1 T315I mutant (S229 to K512 residues) expressed in HEK293 cells at 1 uM by Kinomescan method relative to control; assay type: cell-based
[20] = target: Misshapen-like kinase 1 (Homo sapiens) (UniProt Q8N4C8); experiment: Binding affinity to wild-type human partial length MINK (M1 to K312 residues) expressed in HEK293 cells at 1 uM by Kinomescan method relative to control; assay type: cell-based
[21] = target: Inhibitor of nuclear factor kappa-B kinase subunit alpha (Homo sapiens) (UniProt O15111); experiment: Binding affinity to wild-type human full length IKK-alpha (M1 to E745 residues) expressed in HEK293 cells at 1 uM by Kinomescan method relative to control; assay type: cell-based; outline: as §1
[22] = target: Ribosomal protein S6 kinase alpha-2 (Homo sapiens) (UniProt Q15349); experiment: Binding affinity to wild-type human partial length N-terminal RSK2 kinase domain 1 (M1 to D394 residues) expressed in HEK293 cells at 1 uM by Kinomescan method relative to control; assay type: cell-based
[23] = tested on: Fibroblast growth factor receptor 3 (Homo sapiens), P22607 [G697C]; experiment: Binding affinity to human partial length FGFR3 G697C mutant (R442 to S771 residues) expressed in Escherichia coli BL21 at 1 uM by Kinomescan method relative to control
[24] = target: Tyrosine-protein kinase Fyn (Homo sapiens) (UniProt P06241); experiment: Binding affinity to wild-type human partial length FYN (T243 to L534 residues) expressed in Escherichia coli BL21 at 1 uM by Kinomescan method relative to control
[25] = target: Platelet-derived growth factor receptor beta (Homo sapiens) (UniProt P09619); experiment: Binding affinity to wild-type human partial length PDGFRB (V582 to Y1009 residues) expressed in Escherichia coli BL21 at 1 uM by Kinomescan method relative to control

Chain of Ribosomal protein S6 kinase alpha-2 (Homo sapiens) (Q15349 whole entry, the tested form may be a part): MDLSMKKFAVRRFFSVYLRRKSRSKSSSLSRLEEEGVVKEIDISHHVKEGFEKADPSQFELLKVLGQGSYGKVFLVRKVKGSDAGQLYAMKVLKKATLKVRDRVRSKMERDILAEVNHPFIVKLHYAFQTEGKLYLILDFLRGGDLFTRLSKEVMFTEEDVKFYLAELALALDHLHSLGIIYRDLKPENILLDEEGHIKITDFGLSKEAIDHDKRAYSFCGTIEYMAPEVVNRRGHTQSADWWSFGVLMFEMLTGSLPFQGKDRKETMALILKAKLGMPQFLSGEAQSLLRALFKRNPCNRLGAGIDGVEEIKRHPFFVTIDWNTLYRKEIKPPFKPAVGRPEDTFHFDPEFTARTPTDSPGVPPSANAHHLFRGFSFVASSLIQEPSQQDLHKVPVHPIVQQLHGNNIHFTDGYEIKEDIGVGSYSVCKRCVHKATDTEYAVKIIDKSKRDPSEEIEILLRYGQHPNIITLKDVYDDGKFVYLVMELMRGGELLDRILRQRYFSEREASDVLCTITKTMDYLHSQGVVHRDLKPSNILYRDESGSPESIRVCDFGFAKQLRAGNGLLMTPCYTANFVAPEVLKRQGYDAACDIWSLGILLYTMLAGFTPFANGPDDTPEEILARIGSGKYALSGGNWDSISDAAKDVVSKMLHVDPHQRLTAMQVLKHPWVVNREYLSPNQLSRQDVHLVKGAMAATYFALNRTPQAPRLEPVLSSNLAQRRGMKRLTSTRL
Chain of Receptor tyrosine-protein kinase erbB-4 (Homo sapiens) (Q15303 whole entry, the tested form may be a part): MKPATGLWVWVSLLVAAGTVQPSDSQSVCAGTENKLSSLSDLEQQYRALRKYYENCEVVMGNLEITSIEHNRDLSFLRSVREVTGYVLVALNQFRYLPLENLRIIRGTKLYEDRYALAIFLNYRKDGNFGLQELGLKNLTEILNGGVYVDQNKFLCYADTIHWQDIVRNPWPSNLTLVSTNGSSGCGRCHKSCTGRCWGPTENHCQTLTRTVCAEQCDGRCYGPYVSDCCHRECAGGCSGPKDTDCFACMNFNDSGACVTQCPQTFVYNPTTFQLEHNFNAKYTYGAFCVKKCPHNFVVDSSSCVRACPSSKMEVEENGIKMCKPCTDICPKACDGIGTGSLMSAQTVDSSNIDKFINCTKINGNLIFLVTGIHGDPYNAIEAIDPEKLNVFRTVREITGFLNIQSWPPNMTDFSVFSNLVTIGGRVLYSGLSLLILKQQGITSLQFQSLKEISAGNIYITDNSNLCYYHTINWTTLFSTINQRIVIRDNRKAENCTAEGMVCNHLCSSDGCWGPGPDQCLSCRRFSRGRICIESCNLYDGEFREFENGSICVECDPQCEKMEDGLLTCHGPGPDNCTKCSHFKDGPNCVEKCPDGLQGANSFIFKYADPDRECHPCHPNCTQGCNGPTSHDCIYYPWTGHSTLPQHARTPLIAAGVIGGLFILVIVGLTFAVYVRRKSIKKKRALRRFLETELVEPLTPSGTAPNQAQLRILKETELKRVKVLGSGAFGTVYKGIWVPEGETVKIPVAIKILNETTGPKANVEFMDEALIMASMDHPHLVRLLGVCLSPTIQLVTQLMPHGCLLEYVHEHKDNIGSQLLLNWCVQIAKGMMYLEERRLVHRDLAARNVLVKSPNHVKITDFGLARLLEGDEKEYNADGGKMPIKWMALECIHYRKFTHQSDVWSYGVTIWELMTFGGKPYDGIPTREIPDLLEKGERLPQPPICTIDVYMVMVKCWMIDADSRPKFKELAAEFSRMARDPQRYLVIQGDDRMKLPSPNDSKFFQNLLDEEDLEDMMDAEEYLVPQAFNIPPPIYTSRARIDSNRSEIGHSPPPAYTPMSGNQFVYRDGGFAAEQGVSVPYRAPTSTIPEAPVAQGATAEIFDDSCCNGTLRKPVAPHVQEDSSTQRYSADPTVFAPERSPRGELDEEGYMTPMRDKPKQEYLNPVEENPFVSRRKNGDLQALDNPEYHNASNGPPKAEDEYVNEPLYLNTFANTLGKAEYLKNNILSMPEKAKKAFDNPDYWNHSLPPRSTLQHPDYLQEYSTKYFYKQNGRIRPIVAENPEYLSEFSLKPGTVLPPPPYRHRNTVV
Chain of Fibroblast growth factor receptor 3 (Homo sapiens), P22607 [G697C] (P22607 whole entry G697C, the tested form may be a part): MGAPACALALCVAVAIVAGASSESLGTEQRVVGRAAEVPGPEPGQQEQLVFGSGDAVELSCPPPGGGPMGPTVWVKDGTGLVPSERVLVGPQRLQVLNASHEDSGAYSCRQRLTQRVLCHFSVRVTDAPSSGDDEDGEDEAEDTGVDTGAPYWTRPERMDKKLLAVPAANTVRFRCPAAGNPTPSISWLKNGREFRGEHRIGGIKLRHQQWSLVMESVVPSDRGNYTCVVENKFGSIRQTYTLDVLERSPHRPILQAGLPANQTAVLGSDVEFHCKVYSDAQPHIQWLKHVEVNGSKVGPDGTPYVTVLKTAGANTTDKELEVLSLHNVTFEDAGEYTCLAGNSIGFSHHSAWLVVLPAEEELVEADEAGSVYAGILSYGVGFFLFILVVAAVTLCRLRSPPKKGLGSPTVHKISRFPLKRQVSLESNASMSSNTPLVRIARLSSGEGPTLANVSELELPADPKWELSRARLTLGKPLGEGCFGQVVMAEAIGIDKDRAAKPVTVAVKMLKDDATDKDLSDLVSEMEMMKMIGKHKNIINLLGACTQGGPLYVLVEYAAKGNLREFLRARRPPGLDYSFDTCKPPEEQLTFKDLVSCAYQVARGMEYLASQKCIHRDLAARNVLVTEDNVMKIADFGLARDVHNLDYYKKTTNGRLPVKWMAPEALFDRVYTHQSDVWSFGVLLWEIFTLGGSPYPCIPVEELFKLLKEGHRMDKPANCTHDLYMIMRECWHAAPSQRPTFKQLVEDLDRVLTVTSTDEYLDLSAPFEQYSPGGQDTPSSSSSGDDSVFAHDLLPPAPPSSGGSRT
Chain of Insulin-like growth factor 1 receptor (Homo sapiens) (P08069 31-736 limits assumed): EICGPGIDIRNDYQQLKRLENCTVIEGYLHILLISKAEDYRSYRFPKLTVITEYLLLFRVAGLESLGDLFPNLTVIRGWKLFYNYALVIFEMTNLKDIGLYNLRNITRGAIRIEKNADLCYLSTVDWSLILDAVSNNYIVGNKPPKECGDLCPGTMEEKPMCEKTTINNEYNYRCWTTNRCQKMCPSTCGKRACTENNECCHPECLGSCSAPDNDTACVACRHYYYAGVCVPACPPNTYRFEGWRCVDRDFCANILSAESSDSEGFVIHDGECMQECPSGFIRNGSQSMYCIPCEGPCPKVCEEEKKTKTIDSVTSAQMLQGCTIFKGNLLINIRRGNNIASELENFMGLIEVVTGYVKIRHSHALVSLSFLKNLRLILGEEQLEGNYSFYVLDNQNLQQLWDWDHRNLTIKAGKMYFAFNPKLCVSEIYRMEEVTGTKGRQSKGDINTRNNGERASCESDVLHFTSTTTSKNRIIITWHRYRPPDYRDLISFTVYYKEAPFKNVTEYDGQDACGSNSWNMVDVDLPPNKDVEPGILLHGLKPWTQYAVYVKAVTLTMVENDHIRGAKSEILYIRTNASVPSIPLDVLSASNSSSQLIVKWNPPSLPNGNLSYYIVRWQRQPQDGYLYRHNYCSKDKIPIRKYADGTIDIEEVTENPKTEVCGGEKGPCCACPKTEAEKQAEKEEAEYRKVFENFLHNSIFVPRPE
Chain of Insulin-like growth factor 1 receptor (Homo sapiens) (P08069 741-1367 limits assumed): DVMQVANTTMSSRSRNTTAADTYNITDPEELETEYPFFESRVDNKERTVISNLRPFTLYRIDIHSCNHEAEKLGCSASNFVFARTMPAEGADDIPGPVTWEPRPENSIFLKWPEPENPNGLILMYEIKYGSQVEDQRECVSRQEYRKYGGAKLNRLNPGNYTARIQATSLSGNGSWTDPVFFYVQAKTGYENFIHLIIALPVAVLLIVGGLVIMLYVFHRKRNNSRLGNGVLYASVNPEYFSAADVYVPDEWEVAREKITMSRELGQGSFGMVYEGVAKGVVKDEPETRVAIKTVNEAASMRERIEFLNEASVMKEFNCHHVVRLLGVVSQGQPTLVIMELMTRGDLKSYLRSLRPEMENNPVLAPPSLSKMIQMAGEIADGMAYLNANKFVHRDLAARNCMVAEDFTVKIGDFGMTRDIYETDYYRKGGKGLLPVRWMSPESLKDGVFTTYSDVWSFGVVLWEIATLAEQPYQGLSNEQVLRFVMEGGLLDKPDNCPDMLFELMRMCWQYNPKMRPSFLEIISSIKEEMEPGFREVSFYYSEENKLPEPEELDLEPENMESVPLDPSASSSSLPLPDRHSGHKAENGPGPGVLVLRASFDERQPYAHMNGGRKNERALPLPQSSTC
Chain of Dual specificity tyrosine-phosphorylation-regulated kinase 2 (Homo sapiens) (Q92630 whole entry, the tested form may be a part): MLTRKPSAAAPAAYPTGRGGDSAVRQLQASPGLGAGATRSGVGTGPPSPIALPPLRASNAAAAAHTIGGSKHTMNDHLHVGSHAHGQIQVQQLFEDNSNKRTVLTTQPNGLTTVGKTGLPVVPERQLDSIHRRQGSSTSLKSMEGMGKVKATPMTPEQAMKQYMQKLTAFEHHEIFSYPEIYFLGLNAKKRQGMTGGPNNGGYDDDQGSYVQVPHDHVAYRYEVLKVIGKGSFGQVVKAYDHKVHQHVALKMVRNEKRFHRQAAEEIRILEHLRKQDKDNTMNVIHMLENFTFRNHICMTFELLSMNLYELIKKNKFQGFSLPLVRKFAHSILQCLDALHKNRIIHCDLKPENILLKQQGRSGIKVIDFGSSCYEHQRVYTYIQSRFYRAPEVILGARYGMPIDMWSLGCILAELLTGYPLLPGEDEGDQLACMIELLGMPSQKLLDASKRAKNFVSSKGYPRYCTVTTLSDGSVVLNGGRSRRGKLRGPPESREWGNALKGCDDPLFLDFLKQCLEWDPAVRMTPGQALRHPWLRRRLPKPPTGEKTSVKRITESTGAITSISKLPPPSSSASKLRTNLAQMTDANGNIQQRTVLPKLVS

| Structure (SMILES) | Activity [1] [%] | Activity [2] [%] | Activity [3] [%] | Activity [4] [%] | Activity [5] [%] | Activity [6] [%] | Activity [7] [%] | Activity [8] [%] | Activity [9] [%] | Activity [10] [%] | Activity [11] [%] | Activity [12] [%] | Activity [13] [%] | Activity [14] [%] | Activity [15] [%] | Activity [16] [%] | Activity [17] [%] | Activity [18] [%] | Activity [19] [%] | Activity [20] [%] | also measured |
| --- | --- | --- | --- | --- | --- | --- | --- | --- | --- | --- | --- | --- | --- | --- | --- | --- | --- | --- | --- | --- | --- |
| CCC(=O)Nc1ccc(C(=O)Nc2ccc(Nc3ncc4c(n3)N(C)c3ccc(C)cc3C(=O)N4C)cc2)cc1 | 76 | 90 | 86 | 81 | 84 | 95 | 67 | 88 | 100 | 74 | 97 | 96 | 86 | 100 | 77 | 100 | 100 | 70 | 81 | 65 | Activity [21]: 99%; Activity [22]: 66%; Activity [23]: 95%; Activity [24]: 100%; Activity [25]: 84% |
| C=CC(=O)Nc1ccc(C(=O)Nc2ccc(Nc3ncc4c(n3)N(C)c3ccc(C)cc3C(=O)N4C)cc2)cc1 | 62 | 94 | 91 | 98 | 100 | 97 | 77 | 86 | 92 | 76 | 97 | 96 | 96 | 100 | 83 | 100 | 95 | 100 | 100 | 98 | Activity [21]: 100%; Activity [22]: 82%; Activity [23]: 93%; Activity [24]: 81%; Activity [25]: 94% |
